# Test results reported in ChEMBL document CHEMBL1127064, “A novel series of N-(1-aminoalkylidene)carboximidamides as potential hypoglycemic agents” (1993).
# Activity calls are given as the source filed them. The rule behind the calls is not given here.
# Legend:
# [1] = organism: Rattus norvegicus; assay: Effective dose to produce a 30% maximum decrease of glucose from control; type: functional
# Outline: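 Rats, subcutaneous dosing at 10, 5 and 2.5 mg/kg, calculated as free base. For each rat, the maximum percent lowering of blood glucose from the control group mean at the matched time point is taken. The dose giving a 30% decrease, with its 95% CI, comes from regression of mean maximum percent decrease versus log dose (mg/kg).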
# [2] = tested on: Rattus norvegicus; assay: Mean maximum percent lowering of glucose at a single dose of 10 mg/kg, subcutaneously using rat oral glucose tolerance test.; type: functional; settings: route subcutaneous
# Outline: (§1)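 Rats given a single 10 mg/kg sc dose, calculated as free base. Blood glucose is compared with controls at each time point by unpaired Student's t-test; a significant lowering at any point (95% confidence) counts as active. Each rat's maximum percent lowering from the matched control mean is averaged to give the mean maximum percent lowering.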
# [3] = tested on: Rattus norvegicus; assay: Mean maximum percent lowering of glucose was determined at a single dose of 10 mg/kg, subcutaneously using rat oral glucose tolerance test; IA = inactive; type: functional, organism-based; parameters: dose 10 mg/kg; outline: as §1
Compound,ED30 [1] [mg/kg],Lowering [2] [%],IA [3]
C/N=C(C)\N=C(\Nc1ccccc1)N1CCOCC1,2.6,45,
CC(=N/C(C)(C)C)/N=C(/Nc1ccccc1)N1CCOCC1,4.2,45,
C/C(=N\C(=N\c1ccccc1)N1CCOCC1)N(C)c1ccccc1,,20,
CC(C)/C(=N\C(=N\c1ccccc1)N1CCOCC1)N(C)C,4.3,43,
C/C(=N\C(=N\c1ccccc1)N1CCOCC1)N(C)C,6.7,38,
CN(C)/C(=N/C(=N/c1ccccc1)N1CCOCC1)C(C)(C)C,9.6,40,
C/C(=N\C(=N\c1ccccc1)N1CCOCC1)N1CCOCC1,,24,
CC(=N)/N=C(/Nc1ccccc1)N1CCOCC1,,21,
CC(C)/N=C(\N=C(\Nc1ccccc1)N1CCOCC1)C(C)C,,23,
CC(=N/C(C)C)/N=C(/Nc1ccccc1)N1CCOCC1,3.9,42,
CN(C)/C(=N/C(=N/c1ccccc1)N1CCOCC1)C1CCCCC1,,27,
CC(=N/c1ccccc1)/N=C(/Nc1ccccc1)N1CCOCC1,,26,
CC(C)C(=N)/N=C(/Nc1ccccc1)N1CCOCC1,,34,
CC/C(=N\C(=N\c1ccccc1)N1CCOCC1)N(C)C,5.3,43,
C/N=C(\N=C(\Nc1ccccc1)N1CCCC1)C(C)C,,43,
CC(=N/S(C)(=O)=O)/N=C(/Nc1ccccc1)N1CCOCC1,,,inactive
CCCCN(C)/C(C)=N/C(=N/c1ccccc1)N1CCOCC1,7.6,33,
CN/C(=N/C(=N/c1ccccc1OC)N1CCOCC1)C(C)C,,21,
CCOC(=O)C/N=C(C)\N=C(\Nc1ccccc1)N1CCOCC1,,,inactive

Compound,ED30 [1] [mg/kg],Lowering [2] [%],IA [3]
C/C(=N\C(=N\c1ccccc1)N1CCOCC1)N1CCCCC1,5.3,46,
CC/N=C(\N=C(\Nc1ccccc1)N1CCOCC1)C(C)C,,26,
CC/N=C(C)\N=C(\Nc1ccccc1)N1CCOCC1,4.6,48,
CN(C)/C(=N/C(=N/c1ccccc1)N1CCOCC1)c1ccccc1,,25,
CN(C)/C(CC(C)(C)C)=N/C(=N/c1ccccc1)N1CCOCC1,5.9,37,
CCC/N=C(C)\N=C(\Nc1ccccc1)N1CCOCC1,0.97,56,
CC(=N/CCO)/N=C(/Nc1ccccc1)N1CCOCC1,,15,
CC(=O)N/C(C)=N/C(=N/c1ccccc1)N1CCOCC1,,22,
CN1CCC/C1=N\C(=N\c1ccccc1)N1CCOCC1 [LINOGLIRIDE],6.1,34,
CN(C)/C(Cc1ccccc1)=N/C(=N/c1ccccc1)N1CCOCC1,,27,
CCCCCC/C(=N\C(=N\c1ccccc1)N1CCOCC1)N(C)C,,31,
CN(C)/C=N/C(=N/c1ccccc1)N1CCOCC1,,22,
C/C(=N\C(=N\c1ccccc1)N1CCOCC1)N1CCN(C)CC1,,,inactive
CC(=N/Cc1ccccc1)/N=C(/Nc1ccccc1)N1CCOCC1,4.3,50,
CCC/N=C(\N=C(\Nc1ccccc1)N1CCOCC1)C(C)C,,31,
C/N=C(\N=C(\Nc1ccc(F)cc1)N1CCOCC1)C(C)C,,42,
C/C(=N\C(=N\c1ccccc1)N1CCOCC1)N(Cc1ccccc1)c1ccccc1,,17,
C/N=C(\N=C(\Nc1ccccc1)N1CCOCC1)C(C)C,1.5,52,
CCC(=N/C)/N=C(/Nc1ccccc1)N1CCOCC1,,42,
